This is an account of results in ChEMBL document CHEMBL3244043, “Nucleoside 5'-monophosphate analogues. Synthesis of 5'-sulfamino-5'-deoxynucleosides” (J Med Chem, 1978).

In data set [1] the test system is Escherichia coli. Briefly: Antibacterial activity against Escherichia coli B assessed as growth inhibition at 1 x 10^-3 M relative to control. It is filed as functional. The note with it: read-out: GI.
The test system of data set [2] is L1210. Kind of data set: Cytotoxicity against mouse L1210 cells assessed as cell growth at 1 x 10^-4 M. The format is functional, cell-based.
Data set [3] deals with Human alphaherpesvirus 1. Briefly: Antiviral activity against Herpes simplex virus type 1 infected in African green monkey CV1 cells assessed as inhibition of viral replication at 1 x 10^-4 M relative to control. Conditions: Human alphaherpesvirus 1, CV-1. The format is functional.
The subject of data set [4] is Escherichia coli. Briefly: Antibacterial activity against Escherichia coli K-12 assessed as growth inhibition at 1 x 10^-3 M relative to control. It is filed as functional. Conditions: read-out: GI.
Data set [5] concerns L1210. Kind of data set: Cytotoxicity against mouse L1210 cells assessed as growth inhibition at 1 x 10^-3 M. It is filed as functional, cell-based.
A further data set has as its system Enterococcus faecalis. Kind of data set: Antibacterial activity against Streptococcus faecalis assessed as growth inhibition at 1 x 10^-3 M relative to control. It is filed as functional. Conditions: read-out: GI.
The subject of data set [6] is Human alphaherpesvirus 1. Briefly: Antiviral activity against Herpes simplex virus type 1 infected in African green monkey CV1 cells assessed as inhibition of viral replication at 1 x 10^-5 M relative to control. It is filed as functional. Conditions: Human alphaherpesvirus 1, CV-1.
A short description of data set [7]: Stability of the compound in NaOH assessed as cleavage of sulfamino group at 23 degC after 24 hrs. It is filed as physicochemical. A digest of the protocol: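 Compound exposed to 0.1 M NaOH at 23 °C for 24 h, then examined for any cleavage of the 5'-sulfamino group.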
Data set [8] in a line: Drug degradation in HCl assessed as hydrolysis of 5'-sulfamino group to form amino nucleoside at 23 degC after 24 hrs. The format is physicochemical. The note with it: read-out: Drug degradation. A digest of the protocol:
(§1)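 Compound held in 0.1 M HCl at 23 °C for 24 h. Hydrolysis reported as percent cleavage of the 5'-sulfamino group, giving the amino nucleoside, and of the glycosidic bond, giving adenine.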

Data set [9] can be described thus: Cytotoxicity against African green monkey CV1 cells assessed as effect on cell growth at 1 x 10^-4 M. The format is cell-based. The note with it: chlorocebus aethiops, cv-1, 100 µM.
Data set [10] has as its system Human alphaherpesvirus 1. Kind of data set: Antiviral activity against Herpes simplex virus type 1 infected in African green monkey CV1 cells assessed as inhibition of viral replication at 10^-4 M. It is filed as functional, organism-based. The note with it: CV-1.
A short description of data set [11]: Drug degradation in HCl assessed as hydrolysis of glycosidic linkage to form adenine at 23 degC after 24 hrs. It is filed as physicochemical. The note with it: read-out: Drug degradation. A digest of the protocol: as §1

In general, inhibition refers to the share of the control response that was lost under treatment.

The source made the active and inactive calls. No cut-off for these calls is given here. A value given as a limit tells only on which side of the number the result lay.

`Cc1cn([C@H]2C[C@H](O)[C@@H](CNS(=O)(=O)O)O2)c(=O)[nH]c1=O`: the inhibition of growth at 1000 µM in the data set on Escherichia coli [1], in the data set on Escherichia coli [4] and in the data set on Enterococcus faecalis was less than 10% throughout. The result with L1210 [2] was inactive. In the data set on Human alphaherpesvirus 1 [3], the inhibition at 100 µM amounted to 70%. Besides, the “growth inhibition (GI)” value in the data set on L1210 [5] is “inactive”. For the same compound, the inhibition at 10 µM with Human alphaherpesvirus 1 [6] came out at 35%. In data set [7], the Stability entry was “Stable”. Further, the degraded at 24 h in data set [8] was found to be 2.4%. Moreover, in data set [9], the Activity result is given as “Non-toxic”.
On to `Nc1ncnc2c1ncn2[C@@H]1O[C@H](CNS(=O)(=O)O)[C@@H](O)[C@H]1O`, for which the inhibition of growth at 1000 µM with Escherichia coli [1], with Escherichia coli [4] and in the data set on Enterococcus faecalis was less than 10% each time. Besides, the result in the data set with L1210 [2] was inactive. In addition, the inhibition entry with Human alphaherpesvirus 1 [10] was “inactive”. Further, the degraded at 24 h in [11] was 16%; in [8], 0.75%. For the same compound, the “growth inhibition (GI)” value with L1210 [5] was “inactive”. Further, in data set [7], the Stability entry is reported as “Stable”.
